Experiments:
[1] = Selectivity index, ratio of CC50 for human HepG2 cells in presence of 1% FBS to MIC for Acinetobacter baumannii isolate 246-01-C; format: toxicity; conditions: read-out: Selectivity Index
[2] = system: Acinetobacter baumannii; assay: Antibacterial activity against Acinetobacter baumannii isolate 07AC-336 after 18 hrs by broth microdilution method; format: functional; conditions: isolate 07AC-336, 18 h
Outline: (§1)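 Broth microdilution per CLSI in cation-adjusted Mueller-Hinton broth. 100 µL inoculum (~10^6 cfu/mL in CaMHB) mixed with 100 µL CaMHB containing compound, 0 to 128 µM. Incubated 18 h at 37 °C. MIC taken as the lowest concentration with no visible growth. Polymyxin B served as positive control. Isolates were stored at -80 °C in tryptone soy broth with 20% glycerol.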

[3] = system: Acinetobacter baumannii; assay: Antibacterial activity against Acinetobacter baumannii isolate 246-01-C after 18 hrs by broth microdilution method; format: functional; outline: as §1
[4] = Selectivity index, ratio of CC50 for human HepG2 cells in presence of 1% FBS to MIC for Acinetobacter baumannii ATCC 19606; format: toxicity; conditions: read-out: Selectivity Index
[5] = system: Staphylococcus aureus; assay: Antibacterial activity against methicillin-resistant Staphylococcus aureus ATCC 43300 after 18 hrs by broth microdilution method; format: functional; conditions: ATCC 43300, 18 h; outline: as §1
[6] = Selectivity index, ratio of CC50 for human HepG2 cells in presence of 1% FBS to MIC for Pseudomonas aeruginosa isolate M146201; format: toxicity; conditions: read-out: Selectivity Index
Outline: (§2)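 Selectivity index is CC50 (1% FBS) divided by MIC. […] They then got compound at 300 to 0.14 µM (3-fold steps) for 24 h at 37 °C, 5% CO2. Resazurin (10 µM, 2 h) was read at ex/em 560/590 in duplicate wells. For MIC, CLSI broth microdilution was run in CaMHB with ~10^6 cfu/mL inoculum and 0–128 µM compound.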

[7] = Selectivity index, ratio of CC50 for human HepG2 cells in presence of 1% FBS to MIC for Klebsiella pneumoniae isolate 1; format: toxicity; conditions: read-out: Selectivity Index
[8] = Selectivity index, ratio of CC50 for human HepG2 cells in presence of 1% FBS to MIC for Klebsiella pneumoniae isolate 248-33-D; format: toxicity; conditions: read-out: Selectivity Index
[9] = Selectivity index, ratio of CC50 for human HepG2 cells in presence of 1% FBS to MIC for vancomycin-resistant Enterococcus faecium ATCC 700221; format: toxicity; conditions: read-out: Selectivity Index; outline: as §2
[10] = system: Pseudomonas aeruginosa; assay: Antibacterial activity against Pseudomonas aeruginosa isolate 912 after 18 hrs by broth microdilution method; format: functional; conditions: isolate 912, 18 h; outline: as §1
[11] = system: Enterococcus faecium; assay: Antibacterial activity against vancomycin-resistant Enterococcus faecium ATCC 700221 after 18 hrs by broth microdilution method; format: functional; conditions: ATCC 700221, 18 h; outline: as §1
[12] = Selectivity index, ratio of CC50 for human HepG2 cells in presence of 1% FBS to MIC for Acinetobacter baumannii isolate 07AC-336; format: toxicity; conditions: read-out: Selectivity Index
[13] = Selectivity index, ratio of CC50 for human HepG2 cells in presence of 1% FBS to MIC for Escherichia coli N2381; format: toxicity; conditions: read-out: Selectivity Index
[14] = Selectivity index, ratio of CC50 for human HepG2 cells in presence of 1% FBS to MIC for vancomycin-resistant Staphylococcus aureus ATCC 700699; format: toxicity; conditions: read-out: Selectivity Index; outline: as §2
[15] = Selectivity index, ratio of CC50 for human HepG2 cells in presence of 1% FBS to MIC for vancomycin-intermediate Staphylococcus aureus ATCC 700698; format: toxicity; conditions: read-out: Selectivity Index; outline: as §2
[16] = Selectivity index, ratio of CC50 for human HepG2 cells in presence of 1% FBS to MIC for Escherichia coli N11281; format: toxicity; conditions: read-out: Selectivity Index
[17] = Selectivity index, ratio of CC50 for human HepG2 cells in presence of 1% FBS to MIC for Pseudomonas aeruginosa isolate 912; format: toxicity; conditions: read-out: Selectivity Index; outline: as §2
[18] = Selectivity index, ratio of CC50 for human HepG2 cells in presence of 1% FBS to MIC for Pseudomonas aeruginosa QLD PSA 1; format: toxicity; conditions: read-out: Selectivity Index; outline: as §2
[19] = system: Escherichia coli; assay: Antibacterial activity against Escherichia coli N4149 after 18 hrs by broth microdilution method; format: functional; conditions: N4149, 18 h; outline: as §1
[20] = Selectivity index, ratio of CC50 for human HepG2 cells in presence of 1% FBS to MIC for Escherichia coli N4149; format: toxicity; conditions: read-out: Selectivity Index
[21] = Selectivity index, ratio of CC50 for human HepG2 cells in presence of 1% FBS to MIC for Mycobacterium tuberculosis H37Rv ATCC 25618; format: toxicity; conditions: read-out: Selectivity Index
[22] = Selectivity index, ratio of CC50 for human HepG2 cells in presence of 1% FBS to MIC for Acinetobacter baumannii ATCC 17978 col10; format: toxicity; conditions: read-out: Selectivity Index
[23] = Selectivity index, ratio of CC50 for human HepG2 cells in presence of 1% FBS to IC50 for CQ-sensitive GFP-fused Plasmodium falciparum D10; format: toxicity; conditions: read-out: Ratio IC50
[24] = system: Staphylococcus aureus; assay: Antibacterial activity against vancomycin-resistant Staphylococcus aureus ATCC 700699 after 18 hrs by broth microdilution method; format: functional; conditions: ATCC 700699, 18 h; outline: as §1
[25] = Selectivity index, ratio of CC50 for human HepG2 cells in presence of 1% FBS to MIC for Pseudomonas aeruginosa ATCC 27853; format: toxicity; conditions: read-out: Selectivity Index; outline: as §2
[26] = system: Klebsiella pneumoniae; assay: Antibacterial activity against Klebsiella pneumoniae isolate 224-11-C after 18 hrs by broth microdilution method; format: functional; outline: as §1
[27] = system: Klebsiella pneumoniae; assay: Antibacterial activity against Klebsiella pneumoniae isolate 1 after 18 hrs by broth microdilution method; format: functional; conditions: isolate 1, 18 h; outline: as §1
[28] = Selectivity index, ratio of CC50 for human HepG2 cells in presence of 1% FBS to MIC for Klebsiella pneumoniae isolate M320445; format: toxicity; conditions: read-out: Selectivity Index
[29] = system: Pseudomonas aeruginosa; assay: Antibacterial activity against Pseudomonas aeruginosa isolate 18878B klon 1 after 18 hrs by broth microdilution method; format: functional; conditions: isolate 18878B klon 1, 18 h; outline: as §1
[30] = Selectivity index, ratio of CC50 for human HepG2 cells in presence of 1% FBS to MIC for Klebsiella pneumoniae isolate 224-11-C; format: toxicity; conditions: read-out: Selectivity Index
[31] = Selectivity index, ratio of CC50 for human HepG2 cells in presence of 1% FBS to MIC for Acinetobacter baumannii ATCC 17978; format: toxicity; conditions: read-out: Selectivity Index
[32] = system: Acinetobacter baumannii; assay: Antibacterial activity against Acinetobacter baumannii ATCC 19606 col10 after 18 hrs by broth microdilution method; format: functional; conditions: ATCC 19606 = CIP 70.34 = JCM 6841 col10, 18 h; outline: as §1
[33] = system: Pseudomonas aeruginosa; assay: Antibacterial activity against Pseudomonas aeruginosa isolate 19147nm after 18 hrs by broth microdilution method; format: functional; outline: as §1
[34] = system: Staphylococcus aureus; assay: Antibacterial activity against vancomycin-intermediate Staphylococcus aureus ATCC 700698 after 18 hrs by broth microdilution method; format: functional; conditions: ATCC 700698, 18 h; outline: as §1

Compound | selectivity ratio [1] | MIC [2] [µM] | MIC [3] [µM] | selectivity ratio [4] | MIC [5] [µM] | selectivity ratio [6] | selectivity ratio [7] | selectivity ratio [8] | selectivity ratio [9] | MIC [10] [µM] | MIC [11] [µM] | selectivity ratio [12] | selectivity ratio [13] | selectivity ratio [14] | selectivity ratio [15] | selectivity ratio [16] | selectivity ratio [17] | selectivity ratio [18] | MIC [19] [µM] | selectivity ratio [20] | other results
c1ccc2c(c1)[I+]c1ccccc1-2 | 6.3 | 19 | 4.7 | 3.1 | 4.7 | 3.1 | 0.78 | 0.78 | 6.3 | 4.7 | 4.7 | 1.6 | 0.78 | 1.6 | 1.6 | 0.78 | 6.3 | 3.1 | 37 | 0.78 | selectivity ratio [21]: 96; selectivity ratio [22]: 50; selectivity ratio [23]: 221; MIC [24]: 19 µM; selectivity ratio [25]: 0.39; MIC [26]: 75 µM; MIC [27]: 75 µM; selectivity ratio [28]: 0.78; MIC [29]: 4.7 µM; selectivity ratio [30]: 0.78; selectivity ratio [31]: 13; MIC [32]: 4.7 µM; MIC [33]: 2.3 µM; MIC [34]: 19 µM
COc1cccc2c1-c1ccccc1[I+]2 | 0.55 | 70 | 70 | 1.1 | 35 | > 0.55 | > 0.55 | > 0.55 | 4.4 | 70 | 8.7 | 0.55 | 0.55 | 1.1 | 1.1 | > 0.55 | 0.55 | > 0.55 | > 70 | > 0.55 | selectivity ratio [21]: 8.8; selectivity ratio [22]: 1.1; selectivity ratio [23]: 225; MIC [24]: 35 µM; selectivity ratio [25]: > 0.55; MIC [26]: > 70 µM; MIC [27]: > 70 µM; selectivity ratio [28]: 0.55; MIC [29]: 70 µM; selectivity ratio [30]: > 0.55; selectivity ratio [31]: 1.1; MIC [32]: 17 µM; MIC [33]: 70 µM; MIC [34]: 35 µM
Fc1cccc2c1-c1ccccc1[I+]2 | < 16 | 1.1 | < 0.28 | 8.2 | 2.2 | 4.1 | 0.51 | 0.51 | 8.2 | 4.5 | 0.56 | 4.1 | 4.2 | 2.1 | 2.1 | 1 | 1 | 1 | 1.1 | 4.2 | selectivity ratio [21]: 16; selectivity ratio [22]: < 16; selectivity ratio [23]: 96; MIC [24]: 2.2 µM; selectivity ratio [25]: 2.1; MIC [26]: 9 µM; MIC [27]: 9 µM; selectivity ratio [28]: 0.51; MIC [29]: < 0.28 µM; selectivity ratio [30]: 0.51; selectivity ratio [31]: 8.2; MIC [32]: 0.56 µM; MIC [33]: < 0.28 µM; MIC [34]: 2.2 µM
